Results on 16 compounds are retold here after ChEMBL document CHEMBL1156110, “Novel N-hydroxybenzamide-based HDAC inhibitors with branched CAP group” (Bioorg Med Chem Lett, 2009).

Molecules are shown by their SMILES. Active and inactive are the calls of the source. No cut-off for these calls is given here. Some results are limits rather than exact numbers.

Assay [1] has as its system PC-3. Kind of assay: Antiproliferative activity against human PC3 cells after 48 hrs by MTT assay. The assay is classed as functional. The following applies: PC-3, 48 h.
Assay [2] has as its system U-937. Kind of assay: Cell cycle arrest in human U937 cells assessed as accumulation at G1 phase at 5 uM after 30 hrs by FACS. Type of assay: functional, cell-based.
Assay [3] relates to A549. Kind of assay: Antiproliferative activity against human A549 cells after 48 hrs by MTT assay. Type of assay: functional. The following applies: A549, 48 h.
Assay [4] relates to HepG2. The assay is described as follows: Antiproliferative activity against human HepG2 cells after 48 hrs by MTT assay. As to conditions: HepG2, 48 h. Type of assay: functional.
The target in assay [5] is T1, Protein deacetylase HDAC6 (Homo sapiens) (UniProt Q9UBN7).
T1 sequence (whole entry): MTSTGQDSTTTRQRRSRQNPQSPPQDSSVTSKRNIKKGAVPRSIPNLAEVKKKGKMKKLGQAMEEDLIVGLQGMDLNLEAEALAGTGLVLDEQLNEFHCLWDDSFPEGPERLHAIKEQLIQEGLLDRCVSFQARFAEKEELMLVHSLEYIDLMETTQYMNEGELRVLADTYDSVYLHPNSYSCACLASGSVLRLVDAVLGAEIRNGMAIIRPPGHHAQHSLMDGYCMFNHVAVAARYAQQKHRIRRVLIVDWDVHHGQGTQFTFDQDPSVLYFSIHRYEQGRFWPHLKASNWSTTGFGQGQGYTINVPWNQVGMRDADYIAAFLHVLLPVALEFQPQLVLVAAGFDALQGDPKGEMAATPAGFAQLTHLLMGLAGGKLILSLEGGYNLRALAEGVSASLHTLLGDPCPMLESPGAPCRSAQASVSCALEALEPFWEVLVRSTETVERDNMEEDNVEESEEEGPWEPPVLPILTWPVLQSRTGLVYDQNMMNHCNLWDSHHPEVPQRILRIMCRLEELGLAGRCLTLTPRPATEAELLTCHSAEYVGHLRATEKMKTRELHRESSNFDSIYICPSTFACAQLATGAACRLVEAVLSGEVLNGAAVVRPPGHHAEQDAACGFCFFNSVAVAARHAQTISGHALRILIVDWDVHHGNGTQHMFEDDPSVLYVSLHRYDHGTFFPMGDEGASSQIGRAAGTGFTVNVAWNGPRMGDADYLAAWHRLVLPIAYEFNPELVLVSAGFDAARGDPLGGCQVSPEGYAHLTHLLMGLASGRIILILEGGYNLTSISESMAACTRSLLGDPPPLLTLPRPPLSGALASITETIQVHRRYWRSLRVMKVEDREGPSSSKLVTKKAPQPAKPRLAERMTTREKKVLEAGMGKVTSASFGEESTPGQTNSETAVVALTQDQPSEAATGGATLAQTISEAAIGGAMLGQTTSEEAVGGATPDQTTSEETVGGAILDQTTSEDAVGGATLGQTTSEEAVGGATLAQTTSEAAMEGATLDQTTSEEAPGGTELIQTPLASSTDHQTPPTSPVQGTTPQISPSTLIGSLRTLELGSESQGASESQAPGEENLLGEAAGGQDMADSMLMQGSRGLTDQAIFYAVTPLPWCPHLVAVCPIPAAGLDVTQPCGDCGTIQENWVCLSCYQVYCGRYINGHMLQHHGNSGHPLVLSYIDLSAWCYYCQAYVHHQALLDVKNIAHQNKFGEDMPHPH
Kind of assay: Inhibition of HDAC6 in human U937 cells assessed as alpha-tubulin acetylation at 5 uM after 24 hrs by Western blot. As to conditions: U-937. Type of assay: cell-based. The procedure, abridged:
(§1)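 Human leukemia U937 cells exposed to 5 µM for 24 h. Acetyl-histone H3 was read by Western blot as a class I HDAC marker, and acetyl-α-tubulin as an HDAC6 marker.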

Assay [6] can be described thus: Inhibition of HDAC.
For assay [7], the system named is HCT-116. Kind of assay: Antiproliferative activity against human HCT116 cells after 48 hrs by MTT assay. Type of assay: functional. The following applies: HCT-116, 48 h.
For assay [8], the target named is Histone deacetylase (Homo sapiens) (UniProt Q13547+O15379+Q9UBN7+Q92769+Q9UQL6+Q8WUI4+Q9BY41+Q96DB2+P56524+Q9UKV0+Q969S8). The assay is described as follows: Inhibition of HDAC in human U937 cells assessed as histone H3 acetylation at 5 uM after 24 hrs by Western blot. The assay is classed as cell-based. The following applies: U-937. The procedure, abridged:
as §1

In assay [9] the test system is U-937. Kind of assay: Induction of granulocytic differentiation in human U937 cells assessed as CD11c positive PI negative cells at 5 uM after 30 hrs by FACS. The assay is classed as functional, cell-based. The procedure, abridged: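 U937 human leukemia cells treated 30 h at 5 µM; differentiation scored by FACS as the percentage of CD11c-positive, PI-negative cells; values are the mean of four independent replicates.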

In assay [10] the test system is U-937. The assay is described as follows: Induction of apoptosis in human U937 cells at 5 uM after 30 hrs by propidium iodide and annexin V staining. Type of assay: functional, cell-based.
The test system of assay [11] is U-937. The assay is described as follows: Cell cycle arrest in human U937 cells assessed as accumulation at S phase at 5 uM after 30 hrs by FACS. Type of assay: functional, cell-based.
Assay [12] concerns U-937. The assay is described as follows: Induction of p21WAF1/CIP1 expression in human U937 cells at 5 uM after 24 hrs by Western blot. Type of assay: functional, cell-based.
The target in assay [13] is Histone deacetylase 4 (Homo sapiens, UniProt P56524). The assay is described as follows: Inhibition of human recombinant his tagged HDAC4 expressed in baculovirus.
Assay [14] addresses Histone deacetylase 1 (Homo sapiens, UniProt Q13547). Kind of assay: Inhibition of human recombinant HDAC1 expressed in baculovirus.

Histone deacetylase 4, sequence (P56524 whole entry): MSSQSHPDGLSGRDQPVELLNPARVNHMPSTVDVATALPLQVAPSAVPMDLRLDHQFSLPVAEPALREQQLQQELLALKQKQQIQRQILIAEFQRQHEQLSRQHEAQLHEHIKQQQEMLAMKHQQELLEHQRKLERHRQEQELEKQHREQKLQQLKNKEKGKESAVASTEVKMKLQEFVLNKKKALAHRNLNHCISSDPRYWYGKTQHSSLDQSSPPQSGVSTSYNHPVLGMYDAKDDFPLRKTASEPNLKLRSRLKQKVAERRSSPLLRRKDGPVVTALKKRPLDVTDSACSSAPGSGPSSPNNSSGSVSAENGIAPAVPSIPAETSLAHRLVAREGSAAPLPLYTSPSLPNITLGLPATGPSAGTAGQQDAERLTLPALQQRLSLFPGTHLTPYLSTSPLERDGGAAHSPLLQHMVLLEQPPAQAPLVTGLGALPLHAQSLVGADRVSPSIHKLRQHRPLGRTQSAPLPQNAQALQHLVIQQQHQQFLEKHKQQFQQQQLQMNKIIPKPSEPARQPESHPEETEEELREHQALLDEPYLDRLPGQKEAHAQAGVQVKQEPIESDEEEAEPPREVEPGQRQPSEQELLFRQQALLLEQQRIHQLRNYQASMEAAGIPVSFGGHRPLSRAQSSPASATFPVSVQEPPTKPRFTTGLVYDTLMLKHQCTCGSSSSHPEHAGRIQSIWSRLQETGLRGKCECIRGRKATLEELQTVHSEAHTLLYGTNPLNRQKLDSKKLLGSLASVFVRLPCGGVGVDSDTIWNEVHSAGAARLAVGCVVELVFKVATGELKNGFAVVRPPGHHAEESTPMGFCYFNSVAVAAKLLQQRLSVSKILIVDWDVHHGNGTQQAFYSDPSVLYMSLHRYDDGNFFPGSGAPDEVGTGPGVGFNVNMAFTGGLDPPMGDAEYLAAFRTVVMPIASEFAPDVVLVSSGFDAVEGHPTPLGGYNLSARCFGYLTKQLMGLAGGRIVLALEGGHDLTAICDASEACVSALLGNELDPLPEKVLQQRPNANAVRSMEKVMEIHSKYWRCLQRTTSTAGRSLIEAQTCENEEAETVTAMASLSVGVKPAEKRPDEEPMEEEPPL
Histone deacetylase 1, sequence (Q13547 whole entry): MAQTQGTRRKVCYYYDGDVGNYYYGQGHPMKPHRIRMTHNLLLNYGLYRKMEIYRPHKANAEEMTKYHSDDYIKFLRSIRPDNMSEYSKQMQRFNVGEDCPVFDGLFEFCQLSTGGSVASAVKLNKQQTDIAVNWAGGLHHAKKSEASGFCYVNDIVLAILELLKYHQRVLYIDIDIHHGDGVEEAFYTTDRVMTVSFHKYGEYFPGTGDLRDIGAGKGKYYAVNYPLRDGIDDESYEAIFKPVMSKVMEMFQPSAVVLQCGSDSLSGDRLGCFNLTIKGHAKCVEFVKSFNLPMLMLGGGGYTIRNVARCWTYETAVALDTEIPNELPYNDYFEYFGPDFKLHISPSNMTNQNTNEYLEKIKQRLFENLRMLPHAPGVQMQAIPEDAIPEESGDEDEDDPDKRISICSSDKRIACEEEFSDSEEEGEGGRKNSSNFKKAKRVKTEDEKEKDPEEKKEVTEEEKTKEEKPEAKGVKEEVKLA

`Cc1ccc(-c2cnc(N(CCCCOc3ccccc3)Cc3ccc(C(=O)NO)cc3)s2)cc1`: the 50% growth inhibitory concentration (GI50) came to 10.3 µM in [1], 14.2 µM in [3], 16.6 µM in assay [4] and 0.68 µM in assay [7]. The result in assay [2] was Active. The inhibition result in [5] and in assay [8] was “Active” each time. The same compound gave an IC50 in assay [6] of 0.057 µM.
In the case of `Cc1ccc(OCCCCN(Cc2ccc(C(=O)NO)cc2)c2ncc(-c3ccc(C)cc3)s2)cc1`, the outcome in assay [9], in [10] and in assay [11] was Active. Further, the GI50 in assay [1] was determined as 1.22 µM; in [3], 8.63 µM; in assay [4], 11 µM; in [7], 0.58 µM. Besides, the IC50 in assay [6] came to 1.67 µM.
Consider `Cc1ccc(-c2cnc(N(Cc3ccccc3)Cc3ccc(C(=O)NO)cc3)s2)cc1`, for which the GI50 in assay [1] amounted to 10.3 µM; in assay [3], 4.41 µM; in [4], 34 µM; in assay [7] it was 48.8 µM. For the same compound, the IC50 in assay [6] was 3.11 µM.
For `CCCCN(Cc1ccc(C(=O)NO)cc1)c1ncc(-c2ccc(C)cc2)s1` the same measures were 6.41 µM, 4.78 µM, 4.3 µM, 8.78 µM and 1.35 µM.
For `O=C(CCCCCCC(=O)Nc1ccccc1)NO` [VORINOSTAT] the same measures were 8.17 µM, more than 200 µM, 63.5 µM, 2.69 µM and 0.053 µM.
For `Cc1ccc(-c2cnc(N(Cc3ccc(C(=O)NO)cc3)C(C)C)s2)cc1` the same measures were 1.15 µM, 3.83 µM, 2.18 µM, 7.8 µM and 0.168 µM.
On to `CCCCCCN(Cc1ccc(C(=O)NO)cc1)c1ncc(-c2ccc(C)cc2)s1`, for which the GI50 came out at 5.27 µM in [1], 3.71 µM in assay [3], 7.42 µM in assay [4] and 4.85 µM in [7]. In [6], this compound came in with an IC50 of 2.79 µM.
For `CCCCCCCCN(Cc1ccc(C(=O)NO)cc1)c1ncc(-c2ccc(C)cc2)s1`, in that order: 13.3 µM, 4.63 µM, 8.76 µM, 6.5 µM and 1.59 µM.
On to `Cc1ccc(-c2cnc(N(CCOc3ccccc3)Cc3ccc(C(=O)NO)cc3)s2)cc1`, for which the result in assay [9], in assay [10], in [12] and in [2] was Active. In addition, the GI50 in [1] amounted to 7.86 µM; in assay [3] it was 14 µM; in assay [4], 12 µM; in assay [7], 8.81 µM. Besides, the figures for the IC50 in assay [13], in assay [14] and in assay [6] were more than 50 µM, 2.3 µM and 0.041 µM, respectively. The inhibition result in assay [5] is “inactive”. Further, the inhibition entry in [8] is “Active”.
For the compound `CCCN(Cc1ccc(C(=O)NO)cc1)c1ncc(-c2ccc(C)cc2)s1`, the GI50 in assay [1] worked out at 9.16 µM; in assay [3] it was 3.31 µM; in [4], 2.55 µM; in [7] it was 5.8 µM. In [6], half-maximal inhibition (IC50) was put at 0.052 µM.
As for `Cc1ccc(-c2cnc(N(Cc3ccc(C(=O)NO)cc3)CC(C)C)s2)cc1`, the GI50 in assay [1] came to 9.34 µM; in assay [3], 20.4 µM; in [4], 7.42 µM; in assay [7], 5.9 µM. Moreover, 0.494 µM corresponded to half-maximal inhibition in assay [6] (IC50).
Turning to `CCN(Cc1ccc(C(=O)NO)cc1)c1ncc(-c2ccc(C)cc2)s1`, the GI50 was 10.3 µM in assay [1], 2.7 µM in assay [3], 1.12 µM in [4] and 6.87 µM in assay [7]. Besides, in assay [6], it took 0.054 µM to reach half-maximal inhibition (IC50).
For the compound `Cc1ccc(-c2cnc(N(CCCOc3ccccc3)Cc3ccc(C(=O)NO)cc3)s2)cc1`, the GI50 in [1] was 17.5 µM; in assay [3], 2.53 µM; in assay [4], 23.4 µM; in assay [7], 4.14 µM. Moreover, the result in [12] and in assay [2] was Active. In addition, the inhibition entry in [5] and in [8] was “Active” in each case. In assay [6], this compound returned an IC50 of 0.195 µM.
As to `Cc1ccc(OCCCN(Cc2ccc(C(=O)NO)cc2)c2ncc(-c3ccc(C)cc3)s2)cc1`, the 50% growth inhibitory concentration (GI50) worked out at 9.33 µM in [1], 32.5 µM in assay [3], 12.2 µM in [4] and 12.6 µM in assay [7]. Moreover, the result in [12] and in [2] was Active. Further, the inhibition result in [5] and in [8] was “Active” throughout. This compound also yielded an IC50 in assay [6] of 1.07 µM.
Regarding `Cc1ccc(OCCN(Cc2ccc(C(=O)NO)cc2)c2ncc(-c3ccc(C)cc3)s2)cc1`, the result in assay [9], in [10], in assay [12] and in assay [2] was Active. Also, the GI50 in assay [1] came to 5.57 µM; in assay [3], 11.2 µM; in assay [4], 11.5 µM; in assay [7] it was 17.3 µM. Also, the IC50 in assay [13] is more than 50 µM; in assay [14], 1.05 µM; in assay [6] it was 0.101 µM. The inhibition entry in assay [5] and in assay [8] was “Active” throughout.
Regarding `CCCCCN(Cc1ccc(C(=O)NO)cc1)c1ncc(-c2ccc(C)cc2)s1`, the GI50 in [1] amounted to 5.06 µM; in assay [3], 9.14 µM; in assay [4], 7.02 µM; in assay [7], 23.3 µM. The same compound returned an IC50 in [6] of 4.33 µM.
